# Assay results reported in the EternaBench riboswitch data.
# Tested on: MS2 coat protein
# Experiment: apparent Kd, MS2 coat protein; higher = weaker binding; RNA-MaP array; FMN 200 µM where present
# In short: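 The titrant was SNAP-549-labelled MS2 coat protein, run from 0.7 or 1.5 nM in doubling steps to 3 µM. It was applied to designs transcribed by stalled E. coli RNA polymerase on Illumina sequencing-chip clusters, without ligand first and then with constant ligand, in 100 mM Tris-HCl pH 7.5, 80 mM KCl, 4 mM MgCl2, BSA, DTT, yeast tRNA and Tween-20. The apparent Kd is the median of filtered per-cluster binding-curve fits, with green signal normalised to red-channel RNA signal and control-cluster median Fmax.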
# [1] = designed as: ON switch for flavin mononucleotide, no ligand
# [2] = ligand present: flavin mononucleotide, designed as: ON switch for flavin mononucleotide
# [3] = designed as: OFF switch for flavin mononucleotide, no ligand
# [4] = ligand present: flavin mononucleotide, designed as: OFF switch for flavin mononucleotide
Sequence,apparent Kd [1] [nM],apparent Kd [2] [nM],apparent Kd [3] [nM],apparent Kd [4] [nM]
AAAAAAAAAGUCGAGGAUAUCCACAUGGCUACAUGAGGAUCACCCAUGUGAAGAAAAGCACAUGAGGAGAAGGCGACAAAAAAAAA,28.1,13.7,–,–
AAAAAAAAUGUGUAGGAUAUCAGUAAAAAUACAUGAGGAUCACCCAUGUUCAAAAAAAAAAAAACUGAGAAGGACACGGGAAGUCC,48.5,30.3,–,–
AAAAAACAUGAGGAUCACCCAUGUAAAAAAAUGGGAGGAUAUACAAAAACGAAAGUCAAAGUAGAAGGCCUGAAAA,119,25.6,–,–
AAAAAACAUGAGGAUCACCCAUGUAAGGAUAUCGUGCAGAAAAAAAAAAAAAACUGCACGAGAAGGUACUUGGA,–,–,81,143
AAAAAACAUGAGGAUCACCCAUGUCAGGAUAUCGUAAAAAAAAAAAAAAAAAAAAAUGCGAGAAGGGACUGGAA,–,–,87.4,125
AAAAAACAUGAGGAUCACCCAUGUCUUCGGACGUGAGGAUAUGUACAGACUUCGGUCUGUACAGAAGGCACGUCAA,31.3,19.2,–,–
AAAAAACAUGAGGAUCACCCAUGUGAAAAUAUGGGAGGAUAUACAAACACGAAAGUGAAAGUAGAAGGCCUAAAAA,97,25.6,–,–
AAAAAACAUGAGGAUCACCCAUGUGAGGAUAUCGAAAAGUUAAAGAAAAAGACGAAAAUGAGAAGGCGCAAAAA,–,–,47.3,46.7
AAAAAACAUGAGGAUCACCCAUGUGAGGAUAUGACGUAAAUAAAGAAAGAAGAAAUCGUCAGAAGGCACACCUA,–,–,52.7,79.3
AAAAAACAUGAGGAUCACCCAUGUGAGGAUAUGGAAAAAAAAAAAAAAAAAAAAAAAACCAGAAGGCACAAAAA,–,–,92.6,60
AAAAACAUAGGAUAUACAUGAGGAUCACCCAUGUUAAAAUAAAGAAAGGGAGAAAUAAGUAGAAGGAUGAAAAA,–,–,37.7,40.2
AAAAACUGAGGAUAUACGAAAAAAAAAAAAAAAAAAAAAAAACAUGAGGAUCACCCAUGUAGAAGGCAGAAAAA,–,–,50.4,38
AAAAAGCGAGGAUAUACAUAGCUAAGACGUGUGAGCGAAAAACAUGAGGAUCACCCAUGUAGAAGGCGCAAAAA,–,–,18,17.9
AAAAAGUCAGGAUAUGCUUAUAAUAAGAAAAUUAGAGAUAUGCAGAAGGGACAUGAGGAUCACCCAUGUAAAAA,–,–,35.3,37.8
AAAAAGUCAGGAUAUGUCAAAAGUCACAAAAGUGACAAAAGACAGAAGGGACAUGAGGAUCACCCAUGUAAAAA,–,–,29,46.4
AAAAAGUGAGGAUAUACAUGAGGAUCACCCAUGUGAAAGUCGAAAAAAAAGACAAAAAGUAGAAGGCACAAAAA,–,–,30.7,32.7
AAAAAGUGAGGAUAUACGCUGUGGAGUAGACACAACCAGUCGUAGAAGGCACAUGAGGAUCACCCAUGUUCAAA,–,–,27.2,30.1
AAAACAUGAGGAUCACCCAUGUAAAGAACGGUUAAUAAAUGUGAGGAUAUACUAAAAUUUACGUAGUAGAAGGCACUGGGUACA,20.8,25.1,–,–
AAAACAUGAGGAUCACCCAUGUAAAUAUCGGUUAAUUGUUGUGAGGAUAUACUAAAUUUUAAGAAGUAGAAGGCACUGGGUACA,–,23.9,–,–

Sequence,apparent Kd [1] [nM],apparent Kd [2] [nM],apparent Kd [3] [nM],apparent Kd [4] [nM]
AAAAGACAUGAGGAUCACCCAUGUAAAGACAUAGGAGGAUAUGUCUUGAAAAAAGACUUGACAGAAGGCCUUUGUC,23.8,20.8,–,–
AAAAGACAUGAGGAUCACCCAUGUCAAGACAUGGGAGGAUAUGCAUGGAAAACAUGCUGUGCAGAAGGCUCAUGUC,32.6,22.4,–,–
AAAAGACAUGAGGAUCACCCAUGUCUUCGGACAUGAGGAUAUGUACAGACUUCGGUCUGUACAGAAGGCAUGUAAA,42.9,17,–,–
AAAAGAUGAGGAUAUAUAUGGAAUCCAAGGCAUGUGCUCUCACAUGAGGAUCACCCAUGUAGAAGGCAUCUGCC,–,–,10.1,13
AAAAGCAAAGGAUAUACAUGAGGAUCACCCAUGUAAAAAAGAAAAGAGUAUAUGGCAUGUAGAAGGUUGCGUGG,–,–,34.5,49.8
AAAAGGUCAGGAUAUCGGCGCGGUUGGGAGGCAGGUCCGCGCGAGAAGGGACAUGAGGAUCACCCAUGUUAAAA,–,–,29.2,32.4
AAAAGGUCAGGAUAUGCCCUCCUGGUGGAAAAGCCUGGUGGGCAGAAGGGACAUGAGGAUCACCCAUGUAAAAA,–,–,60.8,81.8
AAAAUACAUGAGGAUCACCCAUGUGAAAAUAUGGGAGGAUAUACCGAAAAAAAAAAAAAGGUAGAAGGCCCAAAAA,22.5,32.5,–,–
AAAAUACAUGAGGAUCACCCAUGUUAGGAUAUCCAAGGUCUAACCCUCAGGGUUAGACGGAGAAGGGAUGUGGU,–,–,60.8,61.6
AAAAUGUCAGGAUAUGCGAAGGCGUCUGAUAGACGAGGCUAGCAGAAGGGACAUGAGGAUCACCCAUGUAAAAA,–,–,52.6,152
AAAAUGUCAGGAUAUUGUUAGUUUAGUUGUUUGUAUUAGUUCGAGAAGGGACAUGAGGAUCACCCAUGUUGAAA,–,–,33.8,33
AAAAUGUGAGGAUAUCACGGAGCUCCGCGUGACGGAGCUCCUGAGAAGGCACAUGAGGAUCACCCAUGUCCUGU,–,–,51.3,316
AAAAUGUGAGGAUAUCCGAAGGCGUCUGAUAGACGAGGCUAGGAGAAGGCACAUGAGGAUCACCCAUGUAAAAA,–,–,46.6,95.1
AAACAAGAAGGAUAUACAUUAUCGGAUCUUCCGGCAAUGCCACAUGAGGAUCACCCAUGUAGAAGGUCUAAAUU,–,–,12.3,18.9
AAACACAAACAUGAGGAUCACCCAUGUUAUGAAAAUAUUGGGAGAAGGGCGAUUGCAAAGCAAUCGCAGGAUAUUCGUAUUGUG,34.4,12.2,–,–
AAACACGGACAUGAGGAUCACCCAUGUGGCGAAAGCCUUGGGAGAAGGCCGUAUGCAAAGCAUACGGAGGAUAUUCAUACCGUG,1410,67.9,–,–
AAACAGCGAGAUAAUAAUGAUUACAUGAGGAUCACCCAUGUAUAGGAUAUCGUCAGGAAUACUGACGAGAAGGAUACAACGCUG,–,–,16,26.5
AAACAUGUCCGAGGAUAUCUGAGAACAUUUUCAAGAGAAGGCGGACAUGAGGAUCACCCAUGUCUCUCCUCAUCAACUCCAAAU,–,–,6.37,17.3
AAACAUGUCCGAGGAUAUCUGAGAUCAUUUUCAAGAGAAGGCGGACAUGAGGAUCACCCAUGUCUCUCCUCAUCAACUCCAAAG,–,–,7.22,35.6

Sequence,apparent Kd [1] [nM],apparent Kd [2] [nM],apparent Kd [3] [nM],apparent Kd [4] [nM]
AAACAUGUCCGAGGAUAUCUGGAAACACUUUCAAGAGAAGGCGGACAUGAGGAUCACCCAUGUCUCUCCUCAUCAAAUCCAAGU,–,–,6.53,30.2
AAACCCUGAGGAUAUACAUAACAACAAAGCCUCACGUGCCAACAUGAGGAUCACCCAUGUAGAAGGCAGGCCAA,–,–,12.8,41.7
AAACCGUGUGGAGGAUAUGCAGUUGAGGUAAGGCGGCAGCUCUAUACGACAGCAGAAGGCCACAUGAGGAUCACCCAUGUAGGU,–,–,122,53.2
AAACGGGCAGGAUAUGCGUACUCACGGGAAAACUGAAUGGUACAUGAGGAUCACCCAUGUAGAAGGGCUUAAAA,–,–,53.5,46.1
AAACUGCAGAAGAUAAUAAUGAAUACAUGAGGAUCACCCAUGUAGGAUAUCGUCAGGAAUACUGACGAGAAGGACAUACUGCAG,–,–,14.3,15.6
AAAGCAACAUGAGGAUCACCCAUGUAGGAUAUCGCUAUUGUAAUCAUGAAACAUGAUUACAAUAGCGAGAAGGACAUAUGCUUU,–,–,6.77,9.48
AAAGCACGAGGAUAUACAUGAGGAUCACCCAUGUAUAAAAAAAAAAAAAAAUCCUCAUGUAGAAGGCGUGCAAA,–,–,53.6,41
AAAUAAAGCAGUGUAUUAAGAUAACAUGAGGAUCACCCAUGUAGAAGGCUCGAGCAAAAUGCUCGAGAGGAUAUACAACACUGC,–,–,5.04,9.55
AAAUAAAGUACCUAGAUAUCCUCACAUGAGGAUCACCCAUGUCAGGAUAUUUGUCCUAAAAGGACAGAGAAGGGACAAGGUAUA,–,–,5.52,9.72
AAAUAACAUGAGGAUCACCCAUGUGCUGGAUAUGCAGGAUAUGGGCGGCGGGAGCGCGGCCCAGAAGGGCAGCUCC,100,113,–,–
AAAUAAGUUGCAGGAUAUUAUUUAUAAUAUAUAUAAGAAGGGCAACAAACCUCACAUGAGGAUCACCCAUGUACCCAUGCAUCU,–,–,109,44.8
AAAUACAGAGGAUAUGUACGAAUUGACAUGAGGAUCACCCAUGUGACUUCGUGCACUUUGACAGAAGGCUGGGAAU,–,–,16.8,32.7
AAAUAGUUAGGAUAUACAUGAGGAUCACCCAUGUGGACUGAUGGCGCUUGAUUCAGUGGUAGAAGGGACUCAAA,–,–,45.9,69.2
AAAUCAGUAGGAUAUACGAUUUUAUACUAGAUAGAGGAACCACAUGAGGAUCACCCAUGUAGAAGGACUAGAUA,–,–,14.6,14.9
AAAUCCUACGAAGGAUAUACAAACAUGAGGAUCACCCAUGUGUCUUUCGUGUAACUGGAAUUCGGGUAGAAGGUCGUAGACAUA,–,–,17,22.6
AAAUCGAGGUAACUCGCUAUCACACCAGAAGGGACGGAGGCACAUGAGGAUCACCCAUGUCCUAGUCAGGAUAUGGGUGAGUGG,25.6,4.96,–,–
AAAUCGUCAGGAUAUGCAUGUAAUUGUUACAUUUCUCCGUUGCAGAAGGGACAUGAGGAUCACCCAUGUAAGUC,–,–,31.2,29.2
AAAUGGAACUAAGGAUAUCUGUAUUUUGUUGAAACAUGAGGAUCACCCAUGUUCAUGAAAUUAUAGGAGAAGGUAGAUCCAUAA,4.51,4.6,–,–
AAAUUCAGAGGAUAUGCGCAUAGAUAAGACUUUGUUUCUUAACAUGAGGAUCACCCAUGUAGAAGGCUGUAAAA,–,–,19.4,19.8
